From ChEMBL document CHEMBL4477165, “Eremophilane-Type Sesquiterpenoids from an Acremonium sp. Fungus Isolated from Deep-Sea Sediments” (J Nat Prod, 2016)
pIC50: −log10 of the molar value.

How the values were obtained:
[1] = Cytotoxicity against mouse RAW264.7 cells assessed as cell survival at 50 uM after 24 hrs by MTT assay; type: cell-based; conditions: read-out: Survival
Summary of the method: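 RAW 264.7 mouse macrophages in DMEM with 10% FBS, penicillin and streptomycin, at 37 °C under 5% CO2. Seeded at 5 × 10^3 cells/well for 24 h, then exposed 24 h to samples at 50 μM final (1% DMSO; vehicle and cell-free blanks). MTT added, 4 h, medium replaced with DMSO, absorbance read at 490 nm.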

RAW264.7 [2] = assay: Antiinflammatory activity in mouse RAW264.7 cells assessed as inhibition of LPS-induced NO production at 50 uM by Griess assay; type: functional
Summary of the method: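 RAW 264.7 cells grown in DMEM with 10% FBS, penicillin/streptomycin, 37 °C, 5% CO2. Seeded 5 × 10^4 cells/well for 24 h, then given sample (final 50 μM, 1% DMSO) plus 2 μg/mL LPS for 24 h. Supernatant mixed with Griess reagents I and II, absorbance read at 540 nm. % inhibition computed against LPS-only (model) and no-LPS (blank) wells.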

[3] = Cytotoxicity against mouse RAW264.7 cells assessed as reduction in cell viability after 24 hrs by MTT assay; type: cell-based
Summary of the method: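 MTT viability test in RAW 264.7 cells plated at 5 × 10^3 per well for 24 h. Cells were treated with sample at final 50 μM in 1% DMSO for 24 h. 1% DMSO served as vehicle control and cell-free medium as blank. MTT was added for 4 h, formazan dissolved in DMSO, and absorbance read at 490 nm.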

[4] = Inhibition of NF-kappaB (unknown origin) expressed in mouse RAW264.7 cells pretreated for 1 hr followed by stimulation with LPS measured after 6 hrs by luciferase reporter gene assay; type: cell-based
Summary of the method: (§1)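 RAW 264.7 cells stably carrying a pNF-κB-Luc reporter, kept in DMEM/10% FBS with geneticin 500 μg/mL, 37 °C. Pretreated 1 h with sample (0.78–200 μM) and then stimulated with E. coli 055:B5 LPS for 6 h. […] Triplicates, mean ± SD; IC50 by sigmoidal nonlinear regression.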

RAW264.7 [5] = assay: Antiinflammatory activity in mouse RAW264.7 cells assessed as inhibition of LPS-induced NO production by Griess assay; type: functional, cell-based
Summary of the method: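 RAW 264.7 cells in DMEM/10% FBS seeded at 5 × 10^4 per well for 24 h. Samples added in DMSO (1% final) together with 2 μg/mL LPS and incubated 24 h. Nitrite read at 540 nm by Griess reagent.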

RAW264.7 [6] = assay: Inhibition of NF-kappaB (unknown origin) expressed in mouse RAW264.7 cells at 50 uM pretreated for 1 hr followed by stimulation with LPS measured after 6 hrs by luciferase reporter gene assay; type: cell-based; summary of the method: as §1

Row | SMILES | viability at 24 h, 50 µM [1] | inhibition at 50 µM (RAW264.7 [2]) | CC50 at 24 h [3] | pIC50 [4] | pIC50 (RAW264.7 [5]) | inhibition (RAW264.7 [6])
1 | CC1=C2C[C@]3(C)[C@@H](C)C=C[C@H](O)[C@]3(O)C=C2OC1=O | > 90% | 12% | > 50 µM | – | – | –
2 | C=C(C)[C@@H]1C[C@@]2(C)C(=CC1=O)[C@H](O)[C@H](O)C[C@@H]2C | > 90% | 22% | > 50 µM | – | – | –
3 | C=C(C(=O)O)[C@@H]1C[C@@]2(C)C(=CC1=O)C=C[C@H](OC(=O)CC/C=C/C)[C@@H]2C | > 90% | 97% | > 50 µM | 4.11 | 5.10 | 40%
4 | C/C=C/CCC(=O)O[C@H]1C=CC2=CC(=O)[C@H](/C(C=O)=C\OC)C[C@]2(C)[C@H]1C | > 90% | 66% | > 50 µM | – | 4.60 | 38%
5 | C=C(C)[C@@H]1C[C@@]2(C)C(=CC1=O)C[C@H](O)C[C@@H]2C | > 90% | 16% | > 50 µM | – | – | –
6 | C=C(C(=O)O)[C@@H]1C[C@@]2(C)C(=CC1=O)C=C[C@H](O)[C@@H]2C | > 90% | 11% | > 50 µM | – | – | –
7 | C/C=C/CCC(=O)O[C@H]1C=CC2=C[C@]3(O)OC(=O)C(CO)=C3C[C@]2(C)[C@H]1C | > 90% | 63% | > 50 µM | – | 4.59 | 20%
8 | S=C(S)N1CCCC1 [PYRROLIDINE DITHIOCARBAMATE] | – | – | – | 4.43 | – | –
9 | CC1=C2C[C@@]3(C)C(=C[C@@H](O)[C@H](O)[C@@H]3C)C=C2OC1=O | > 90% | 11% | > 50 µM | – | – | –
10 | CC1=C2C[C@]3(C)[C@@H](C)C=C[C@H](O)[C@@]3(O)C=C2OC1=O | > 90% | 7% | > 50 µM | – | – | –
11 | CC1=C2C[C@@]3(C)C(=C[C@H](O)[C@@H](O)[C@@H]3C)C=C2OC1=O | > 90% | 21% | > 50 µM | – | – | –
12 | CC1=C2C[C@@]3(C)C(=CC(=O)C(O)=C3C)C=C2OC1=O | > 90% | 16% | > 50 µM | – | – | –
13 | C/C=C/CCC(=O)O[C@H]1C=CC2=CC(=O)/C(=C(\C)C(=O)O)C[C@]2(C)[C@H]1C | > 90% | 46% | > 50 µM | – | 4.35 | –
14 | C=C(C)[C@@H]1C[C@@]2(C)C(=CC(=O)C[C@@H]2C)C[C@H]1O | > 90% | 4% | > 50 µM | – | – | –
15 | CC(=O)O[C@H]1[C@H](O)C=C2C=C3OC(=O)C(C)=C3C[C@]2(C)[C@H]1C | > 90% | 36% | > 50 µM | – | – | –
16 | CC1=C2C[C@@]3(C)C(=C[C@@H](O)[C@@H](O)[C@@H]3C)C=C2OC1=O | > 90% | 23% | > 50 µM | – | – | –
17 | C=C(CO)[C@@H]1C[C@@]2(C)C(=C[C@H](O)C[C@@H]2C)C[C@H]1O | > 90% | 15% | > 50 µM | – | – | –
18 | CC(=O)O[C@H]1C(=O)C=C2C=C3OC(=O)C(C)=C3C[C@]2(C)[C@H]1C | > 90% | 68% | > 50 µM | – | 4.66 | –
19 | C=C(C)[C@@H]1C[C@@]2(C)C(=CC1=O)C[C@H](OC(C)=O)C[C@@H]2C | > 90% | 29% | > 50 µM | – | – | –
20 | C=C(C)[C@@H]1C[C@@]2(C)C(=C[C@H](O)C[C@@H]2C)C[C@H]1OC(C)=O | > 90% | 30% | > 50 µM | – | – | –
21 | O=c1c(O)c(-c2ccc(O)c(O)c2)oc2cc(O)cc(O)c12 [QUERCETIN] | – | – | > 50 µM | – | 4.82 | –
22 | C=C(C)[C@@H]1C[C@@]2(C)C(=C[C@H](O)C[C@@H]2C)C[C@H]1O | > 90% | 24% | > 50 µM | – | – | –
23 | C/C=C/CCC(=O)O[C@H]1C=CC2=C[C@]3(O)OC(=O)C(C)=C3C[C@]2(C)[C@H]1C | > 90% | 92% | > 50 µM | 4.14 | 4.82 | 42%
24 | C=C(CO)[C@@H]1C[C@@]2(C)C(=CC(=O)C[C@@H]2C)C[C@H]1O | > 90% | 7% | > 50 µM | – | – | –
